Data: PMC3929235 (Bioorganic & medicinal chemistry letters, 2013)

Molecular target: human α4β2 AChRs (Homo sapiens, UniProt P17787+P43681)
Assay: FLEXstation membrane potential assay at α4β2
Type: cell-based
Conditions: compared with α4β2α5
Summary of the method: (§1)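 HEK tsA201 cells stably expressing the human receptor, kept in high-glucose DMEM with 10% FBS at 37 °C. Seeded on poly-D-lysine wells (150,000/well α4β2, α3β2; 200,000/well α3β2α5), then held at 29 °C for 20 h to raise expression. Membrane-potential dye fluorometry. Test compound serial dilutions added 15 min before nicotine. Response enhancement over nicotine alone, 3–4 wells per point, Hill fit; efficacy relative to reference PAM.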

human α4β2 AChRs, sequence (P43681 29-627 limits assumed): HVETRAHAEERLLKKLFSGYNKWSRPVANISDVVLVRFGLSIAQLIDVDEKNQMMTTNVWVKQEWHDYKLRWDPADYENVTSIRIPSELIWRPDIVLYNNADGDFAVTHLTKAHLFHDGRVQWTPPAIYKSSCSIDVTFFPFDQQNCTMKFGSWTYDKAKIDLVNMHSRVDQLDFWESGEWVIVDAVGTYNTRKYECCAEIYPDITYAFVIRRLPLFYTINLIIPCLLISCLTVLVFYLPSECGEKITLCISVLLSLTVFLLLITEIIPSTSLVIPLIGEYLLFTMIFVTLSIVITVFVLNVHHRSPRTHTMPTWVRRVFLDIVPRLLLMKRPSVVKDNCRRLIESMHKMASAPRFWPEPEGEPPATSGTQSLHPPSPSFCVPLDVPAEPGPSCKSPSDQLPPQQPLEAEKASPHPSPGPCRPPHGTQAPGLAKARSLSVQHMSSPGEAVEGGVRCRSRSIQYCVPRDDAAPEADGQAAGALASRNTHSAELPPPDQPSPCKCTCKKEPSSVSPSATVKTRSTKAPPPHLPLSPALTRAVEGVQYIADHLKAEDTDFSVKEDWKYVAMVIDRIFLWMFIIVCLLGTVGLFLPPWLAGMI
human α4β2 AChRs, sequence (P17787 26-502): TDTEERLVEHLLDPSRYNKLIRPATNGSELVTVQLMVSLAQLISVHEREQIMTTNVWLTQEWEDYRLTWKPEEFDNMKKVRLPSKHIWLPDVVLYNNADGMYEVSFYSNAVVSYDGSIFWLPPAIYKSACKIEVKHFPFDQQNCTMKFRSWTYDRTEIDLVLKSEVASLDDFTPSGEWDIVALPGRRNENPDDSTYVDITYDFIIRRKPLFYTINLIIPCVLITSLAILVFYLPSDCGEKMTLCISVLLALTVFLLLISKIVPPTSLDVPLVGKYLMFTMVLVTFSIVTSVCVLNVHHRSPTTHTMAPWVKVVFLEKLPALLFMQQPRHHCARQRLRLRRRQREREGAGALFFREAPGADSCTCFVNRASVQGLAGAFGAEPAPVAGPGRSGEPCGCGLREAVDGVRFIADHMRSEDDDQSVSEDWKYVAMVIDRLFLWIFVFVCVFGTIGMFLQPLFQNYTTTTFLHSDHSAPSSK

Row | PAM potency on α4β2 (in words) | SMILES
1 | equally potent | N#Cc1cccc(-n2nnc(-c3cccnc3)n2)c1 [Compound 5k, 3-(5-(pyridin-3-yl)-2H-tetrazol-2-yl)benzonitrile]

Same assay, conditions: without orthosteric agonist

Row | agonist activity at α4β2 | SMILES
2 | no agonist activity | N#Cc1cccc(-c2nc(-c3cccnc3)no2)c1 [Compound 1a, 3-(3-(pyridin-3-yl)-1,2,4-oxadiazol-5-yl)benzonitrile, reference compound]

Test system: not listed separately
Assay: Pharmacokinetics in mice
Type: in vivo
Conditions: mice

Row | clearance (in words) | oral exposure (in words) | SMILES
3 | moderate clearance | very good oral exposure | N#Cc1cccc(-n2nnc(-c3cccnc3)n2)c1 [Compound 5k, 3-(5-(pyridin-3-yl)-2H-tetrazol-2-yl)benzonitrile]

Same assay, conditions: mouse, in vivo, intravenous, 1 mg/kg

Row | clearance | SMILES
4 | 46 mL/min/kg | N#Cc1cccc(-n2nnc(-c3cccnc3)n2)c1 [Compound 5k, 3-(5-(pyridin-3-yl)-2H-tetrazol-2-yl)benzonitrile]

Molecular target: human α4β2α5 AChRs (Homo sapiens, UniProt P17787+P30532+P43681)
Assay: FLEXstation membrane potential assay, PAM of nicotine response at α4β2α5
Type: cell-based
Conditions: Maximum efficacy relative to NS9283

human α4β2α5 AChRs, sequence (P43681 29-627 limits assumed): as the sequence (P43681 29-627 limits assumed) above
human α4β2α5 AChRs, sequence (P17787 26-502): as the sequence (P17787 26-502) above
human α4β2α5 AChRs, sequence (P30532 23-468): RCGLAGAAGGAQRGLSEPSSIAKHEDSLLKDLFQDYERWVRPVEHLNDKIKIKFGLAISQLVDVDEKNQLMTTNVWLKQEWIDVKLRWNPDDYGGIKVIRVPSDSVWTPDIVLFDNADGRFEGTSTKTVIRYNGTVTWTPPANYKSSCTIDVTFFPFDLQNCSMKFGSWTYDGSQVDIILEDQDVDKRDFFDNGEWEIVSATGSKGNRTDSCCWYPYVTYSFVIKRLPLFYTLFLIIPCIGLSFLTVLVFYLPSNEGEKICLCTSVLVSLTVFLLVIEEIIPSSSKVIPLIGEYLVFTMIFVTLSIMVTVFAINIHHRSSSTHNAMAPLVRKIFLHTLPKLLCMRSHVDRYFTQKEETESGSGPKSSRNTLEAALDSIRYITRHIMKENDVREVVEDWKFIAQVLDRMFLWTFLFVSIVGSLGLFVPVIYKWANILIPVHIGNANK

Row | Emax | SMILES
5 | 1 | N#Cc1cccc(-c2nc(-c3cccnc3)no2)c1 [Compound 1a, 3-(3-(pyridin-3-yl)-1,2,4-oxadiazol-5-yl)benzonitrile, reference compound]

Same assay, conditions: read-out: PAM(Y or N)

Row | SMILES | activation at 1 µM
6 | N#Cc1cccc(-n2nnc(-c3ccccn3)n2)c1 [Compound 11d] | < 50%
7 | NC(=O)c1cccc(-n2nnc(-c3cccnc3)n2)c1 [Compound 12e] | < 50%
8 | Fc1ccc(-n2nnc(-c3cccnc3)n2)c(F)c1 [Compound 12a] | < 50%
9 | N#Cc1cccc(-n2cnc(-c3cccnc3)c2)c1 [Compound 5e] | < 50%
10 | N#Cc1cccc(-c2ncn(-c3cccnc3)n2)c1 [Compound 5f] | < 50%
11 | C[n+]1cccc(-c2noc(-c3cccc(C#N)c3)n2)c1 [Compound 1e] | < 50%
12 | N#Cc1cccc(-n2nnc(-c3ccccc3)n2)c1 [Compound 11b] | < 50%
13 | C[n+]1cccc(-c2nnn(-c3cccc(C#N)c3)n2)c1 [Compound 11a] | < 50%
14 | Fc1cccc(-c2nc(-c3cccnc3)no2)c1F [Compound 4e] | < 50%
15 | N#Cc1cccc(-n2nnc(-c3ccncc3)n2)c1 [Compound 11c] | < 50%
16 | Clc1ccccc1-c1nc(-c2cccnc2)no1 [Compound 4b] | < 50%
17 | N#Cc1cccc(-c2nc(-c3ccccn3)no2)c1 [Compound 1c] | < 50%
18 | COc1ccc(OC)c(-n2nnc(-c3cccnc3)n2)c1 [Compound 12b] | < 50%
19 | O=[N+]([O-])c1ccccc1-c1nc(-c2cccnc2)no1 [Compound 4g] | < 50%
20 | N#Cc1cccc(-c2nc(-c3ccccc3)no2)c1 [Compound 1b] | < 50%

Continued, values first:

Row | activation at 1 µM | SMILES
21 | < 50% | COc1cc(OC)cc(-n2nnc(-c3cccnc3)n2)c1 [Compound 12d]
22 | < 50% | N#Cc1cccc(-c2nc(-c3ccncc3)no2)c1 [Compound 1d]
23 | < 50% | FC(F)(F)c1cccc(-c2nc(-c3cccnc3)no2)c1 [Compound 4j]
24 | < 50% | c1ccc(-c2nc(-c3cccnc3)no2)cc1 [Compound 4a]
25 | < 50% | N#Cc1cccc(-n2nnc(-c3cnccc3Cl)n2)c1 [Compound 11h]
26 | < 50% | N#Cc1cccc(-n2nnc(-c3cccnc3Cl)n2)c1 [Compound 11f]
27 | < 50% | N#Cc1cccc(-n2cc(-c3cccnc3)nn2)c1 [Compound 5j]
28 | < 50% | Clc1cc(Cl)cc(-n2nnc(-c3cccnc3)n2)c1 [Compound 12c]
29 | < 50% | N#Cc1cccc(-c2ccn(-c3cccnc3)n2)c1 [Compound 5c]
30 | < 50% | Cc1ccc(-n2nnc(-c3cccnc3)n2)cc1C#N [Compound 12g]
31 | < 50% | N#Cc1cccc(-n2nnc(-c3cncc(Cl)c3)n2)c1 [Compound 11g]
32 | < 50% | FC(F)(F)Oc1cccc(-c2nc(-c3cccnc3)no2)c1 [Compound 4k]
33 | < 50% | COc1cccc(-c2nc(-c3cccnc3)no2)c1 [Compound 4l]
34 | < 50% | N#Cc1cccc(-n2cc(-c3cccnc3)cn2)c1 [Compound 5b]
35 | < 50% | N#Cc1cccc(-n2ccc(-c3cccnc3)n2)c1 [Compound 5a]
36 | < 50% | Clc1ccc(-c2nc(-c3cccnc3)no2)cc1 [Compound 4c]
37 | < 50% | Brc1cccc(-n2nnc(-c3cccnc3)n2)c1 [Compound 12j]
38 | < 50% | N#Cc1cccc(-c2cn(-c3cccnc3)cn2)c1 [Compound 5d]
39 | < 50% | Clc1ccccc1-n1nnc(-c2cccnc2)n1 [Compound 12i]
40 | < 50% | Fc1cccc(-c2nc(-c3cccnc3)no2)c1 [Compound 4d]
41 | < 50% | N#Cc1cccc(-n2nnc(-c3ccc(Cl)nc3)n2)c1 [Compound 11e]

Molecular target: human α3β2 AChRs (Homo sapiens, UniProt P17787+P32297)
Assay: Counter-screen against α3β2 nAChR
Type: cell-based
Conditions: not given
Summary of the method: as §1

human α3β2 AChRs, sequence (P32297 32-505): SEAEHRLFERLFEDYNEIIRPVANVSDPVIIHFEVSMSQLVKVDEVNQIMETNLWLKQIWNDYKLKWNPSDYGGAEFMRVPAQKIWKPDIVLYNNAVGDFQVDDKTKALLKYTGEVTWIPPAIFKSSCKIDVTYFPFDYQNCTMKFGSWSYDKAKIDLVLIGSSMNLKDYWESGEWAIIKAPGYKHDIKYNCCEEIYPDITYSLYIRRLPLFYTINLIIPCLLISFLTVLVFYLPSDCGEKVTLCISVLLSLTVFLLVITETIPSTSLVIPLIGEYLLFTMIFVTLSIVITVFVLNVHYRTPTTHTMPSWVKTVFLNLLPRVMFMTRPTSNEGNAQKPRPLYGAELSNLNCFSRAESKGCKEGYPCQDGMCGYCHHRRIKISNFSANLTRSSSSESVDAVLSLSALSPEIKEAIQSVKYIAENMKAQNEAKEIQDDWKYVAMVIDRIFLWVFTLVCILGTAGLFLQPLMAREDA
human α3β2 AChRs, sequence (P17787 26-502): as the sequence (P17787 26-502) above

Row | activity against α3β2 | SMILES
42 | no activity | N#Cc1cccc(-n2nnc(-c3cccnc3)n2)c1 [Compound 5k, 3-(5-(pyridin-3-yl)-2H-tetrazol-2-yl)benzonitrile]
43 | no activity | N#Cc1cccc(-c2nc(-c3cccnc3)no2)c1 [Compound 1a, 3-(3-(pyridin-3-yl)-1,2,4-oxadiazol-5-yl)benzonitrile, reference compound]

Molecular target: human α3β4 AChRs (Homo sapiens, UniProt P30926+P32297)
Assay: Counter-screen against α3β4 nAChR
Type: cell-based
Conditions: not given
Summary of the method: (§2)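 Membrane-potential fluorometry on HEK tsA201 cells stably expressing human receptor, cultured in high-glucose DMEM with 10% FBS, 37 °C, 5% CO2. Poly-D-lysine-coated wells seeded at 150,000 (α3β4) or 200,000 (α3β4α5) cells. Serial dilutions of test compound applied 15 min before nicotine, injected during recording. Points averaged from 3–4 wells; Hill equation fitted to enhancement relative to nicotine-evoked signal.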

human α3β4 AChRs, sequence (P32297 32-505): as the sequence (P32297 32-505) above
human α3β4 AChRs, sequence (P30926 22-498): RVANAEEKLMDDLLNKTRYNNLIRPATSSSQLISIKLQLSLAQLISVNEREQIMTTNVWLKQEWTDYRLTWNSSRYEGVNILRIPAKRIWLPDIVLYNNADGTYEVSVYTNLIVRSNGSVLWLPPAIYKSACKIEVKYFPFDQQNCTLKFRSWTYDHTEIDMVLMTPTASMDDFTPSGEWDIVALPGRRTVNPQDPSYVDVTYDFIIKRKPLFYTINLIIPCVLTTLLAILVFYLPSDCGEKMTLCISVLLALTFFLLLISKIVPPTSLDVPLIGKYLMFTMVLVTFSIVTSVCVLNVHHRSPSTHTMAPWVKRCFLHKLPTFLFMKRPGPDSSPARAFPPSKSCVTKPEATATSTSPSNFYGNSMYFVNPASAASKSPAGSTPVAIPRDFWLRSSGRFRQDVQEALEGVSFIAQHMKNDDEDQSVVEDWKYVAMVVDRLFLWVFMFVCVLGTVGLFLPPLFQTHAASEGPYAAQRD

Row | activity against α3β4 | SMILES
44 | no activity | N#Cc1cccc(-n2nnc(-c3cccnc3)n2)c1 [Compound 5k, 3-(5-(pyridin-3-yl)-2H-tetrazol-2-yl)benzonitrile]
45 | no activity | N#Cc1cccc(-c2nc(-c3cccnc3)no2)c1 [Compound 1a, 3-(3-(pyridin-3-yl)-1,2,4-oxadiazol-5-yl)benzonitrile, reference compound]

Molecular target: human α3β4α5 AChRs (Homo sapiens, UniProt P30532+P30926+P32297)
Assay: Counter-screen against α3β4α5 nAChR
Type: cell-based
Conditions: not given
Summary of the method: as §2

human α3β4α5 AChRs, sequence (P32297 32-505): as the sequence (P32297 32-505) above
human α3β4α5 AChRs, sequence (P30926 22-498): as the sequence (P30926 22-498) above
human α3β4α5 AChRs, sequence (P30532 23-468): as the sequence (P30532 23-468) above

Row | activity against α3β4α5 | SMILES
46 | no activity | N#Cc1cccc(-n2nnc(-c3cccnc3)n2)c1 [Compound 5k, 3-(5-(pyridin-3-yl)-2H-tetrazol-2-yl)benzonitrile]
47 | no activity | N#Cc1cccc(-c2nc(-c3cccnc3)no2)c1 [Compound 1a, 3-(3-(pyridin-3-yl)-1,2,4-oxadiazol-5-yl)benzonitrile, reference compound]

Molecular target: human α3β2α5 AChRs (Homo sapiens, UniProt P17787+P30532+P32297)
Assay: Counter-screen against α3β2α5 nAChR
Type: cell-based
Conditions: not given
Summary of the method: as §1

human α3β2α5 AChRs, sequence (P32297 32-505): as the sequence (P32297 32-505) above
human α3β2α5 AChRs, sequence (P17787 26-502): as the sequence (P17787 26-502) above
human α3β2α5 AChRs, sequence (P30532 23-468): as the sequence (P30532 23-468) above

Row | activity against α3β2α5 | SMILES
48 | no activity | N#Cc1cccc(-n2nnc(-c3cccnc3)n2)c1 [Compound 5k, 3-(5-(pyridin-3-yl)-2H-tetrazol-2-yl)benzonitrile]
49 | no activity | N#Cc1cccc(-c2nc(-c3cccnc3)no2)c1 [Compound 1a, 3-(3-(pyridin-3-yl)-1,2,4-oxadiazol-5-yl)benzonitrile, reference compound]
